Source: ChEMBL document CHEMBL1132597, “Corticotropin-releasing hormone receptor antagonists: framework design and synthesis guided by ligand conformational studies” (J Med Chem, 1999)

Target: T1, Corticotropin-releasing factor receptor 1 (Rattus norvegicus, UniProt P35353)
T1 sequence (P35353 whole entry): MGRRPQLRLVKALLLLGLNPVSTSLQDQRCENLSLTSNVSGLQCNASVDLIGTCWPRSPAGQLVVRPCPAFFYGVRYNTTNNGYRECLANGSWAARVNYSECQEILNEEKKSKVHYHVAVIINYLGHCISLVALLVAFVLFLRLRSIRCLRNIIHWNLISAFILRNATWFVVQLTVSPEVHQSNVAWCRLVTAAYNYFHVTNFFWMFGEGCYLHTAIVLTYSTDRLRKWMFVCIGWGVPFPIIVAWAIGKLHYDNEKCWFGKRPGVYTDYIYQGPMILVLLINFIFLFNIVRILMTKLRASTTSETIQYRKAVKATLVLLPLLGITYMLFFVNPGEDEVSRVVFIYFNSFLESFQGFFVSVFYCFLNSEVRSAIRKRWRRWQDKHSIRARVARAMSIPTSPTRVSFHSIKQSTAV
Experiment: Binding affinity was determined against corticotropin releasing factor receptor 1
Outline: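 Rat CRH1 receptor-binding assay run in pH 7.2 buffer; affinity reported as Ki.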

| Ki (read-out: Ki) [nM] | Ki | Structure (SMILES) |
| --- | --- | --- |
| 722 |  | Cc1cc(Cl)c2c(C#N)cn(-c3ccc(C(C)C)cc3Br)c2n1 |
| 112 |  | Cc1cc(N2CCOCC2)c2c(C#N)cn(-c3ccc(C(C)C)cc3Br)c2n1 |
| 446 |  | Cc1cc(Cl)nc2c1c(C#N)cn2-c1ccc(C(C)C)cc1Br |
| 1 |  | COc1cc(Br)c(-n2ccc3c(C)cc(C)nc32)c(OC)c1 |
| 363 |  | Cc1cc(C)c2c(C#N)cn(-c3ccc(C(C)C)cc3Br)c2n1 |
|  | Not reliable | CCN(c1nc(C)cc(Cl)n1)c1ccc(C(C)C)cc1I |
| 36 |  | Cc1cc(-c2ccccc2)c2ccn(-c3ccc(C(C)C)cc3Br)c2n1 |
| 47 |  | Cc1cc(C)c2ccn(-c3ccc(C(C)C)cc3Br)c2n1 |
| 29 |  | COc1cc(Br)c(-n2cc(C#N)c3c(C)cc(C)nc32)c(OC)c1 |
| 222 |  | Cc1ccc2ccn(-c3ccc(C(C)C)cc3Br)c2n1 |
| 67 |  | Cc1cc(Cl)c2ccn(-c3ccc(C(C)C)cc3Br)c2n1 |
| 34 |  | Cc1cc(-c2ccccc2)c2c(C#N)cn(-c3ccc(C(C)C)cc3Br)c2n1 |
| 1280 |  | Cc1ccc2c(C#N)cn(-c3ccc(C(C)C)cc3Br)c2n1 |
| 48 |  | Cc1cc(C)nc(N(C)c2ccc(C(C)C)cc2I)n1 |
| 79 |  | Cc1cc(Cl)nc2c1ccn2-c1ccc(C(C)C)cc1Br |
| 43 |  | CCN(c1nc(C)nc(N2CCOCC2)n1)c1c(Br)cc(OC)cc1OC |
| 22 |  | CCN(c1nc(C)cc(N2CCOCC2)n1)c1ccc(C(C)C)cc1Br |
| 5 |  | CCN(c1nc(C)cc(C)n1)c1c(Br)cc(OC)cc1OC |
| 28 |  | Cc1cc(N2CCOCC2)c2ccn(-c3ccc(C(C)C)cc3Br)c2n1 |

| Structure (SMILES) | Ki (read-out: Ki) [nM] | Ki |
| --- | --- | --- |
| Cc1ccnc2c1c(C#N)cn2-c1ccc(C(C)C)cc1Br | > 10000 |  |
| Cc1ccc2c(C#N)cn(-c3ccc(C(C)C)cc3Br)c2[n+]1[O-] | > 10000 |  |
| Cc1ccnc2c1ccn2-c1ccc(C(C)C)cc1Br | > 10000 |  |
| Cc1cc(-c2ccccc2)nc2c1ccn2-c1ccc(C(C)C)cc1Br | > 10000 |  |
| Cc1cc(-c2ccccc2)nc2c1c(C#N)cn2-c1ccc(C(C)C)cc1Br | > 100000 |  |
| Cc1cc(C)c2c(C(=O)O)cn(-c3ccc(C(C)C)cc3Br)c2n1 | > 10000 |  |
| Cc1cc(=O)[nH]c2c1c(C#N)cn2-c1ccc(C(C)C)cc1Br | > 10000 |  |
| Cc1cc(C)c2c(C(N)=O)cn(-c3ccc(C(C)C)cc3Br)c2n1 | > 10000 |  |
| Cc1cc(C)nc(Nc2ccc(C(C)C)cc2Br)n1 | > 10000 |  |
| CCN(c1cc(C)nc(C)n1)c1ccc(C(C)C)cc1Br | > 1000 |  |
